In brackets after ≈: the same amount, converted by molar mass.
Experiments:
Aqueous solubility = type: physicochemical; details: water, room temperature (25°C), n=4
[1] = PTX loading by HPLC standard curve; type: physicochemical; details: HPLC peak area versus PTX content, n=5
Outline: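 PTX content of the conjugate was calculated theoretically and checked against an HPLC standard curve of peak area versus PTX content, with standards in anhydrous ethyl alcohol.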

[2] = Release of free PTX in PBS; type: physicochemical; details: PBS pH 7.4, 37°C, 4 hours
Outline: (§1)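 Test conjugate was dissolved at 5 mg per 2.5 mL in PBS pH 7.4 or human plasma and held at 37°C for up to 12 hours. Aliquots were drawn at set times and free PTX was extracted into ethyl acetate. Free PTX was quantified by reverse-phase C18 HPLC at 1 mL per minute and 30°C, with UV detection at 227 nm.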

[3] = Release of free PTX in human plasma, HPLC; type: in vitro ADME; details: 37°C, 4 hours
Outline: as §1

MDA-MB-231 cells [4] = experiment: Cellular uptake by flow cytometry; type: cell-based, human; details: MDA-MB-231, 1 mg/mL, 8 hours
Outline: (§2)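 Cells were seeded at 5×10^5 per well in culture medium (37°C, 5% CO2) and left overnight. They were then given 1 mg/mL solution of the FITC- or 5-aminofluorescein-labelled folate–PTX conjugates and incubated 8 h at 37°C. Cells were resuspended in PBS and immediately analysed by flow cytometry for percentage of fluorescent cells.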

MCF-7 cells [5] = experiment: Cellular uptake by flow cytometry; type: cell-based, human; details: MCF-7, 1 mg/mL, 8 hours
Outline: as §2

A549 cells [6] = experiment: Cellular uptake by flow cytometry; type: cell-based, human; details: A549, 1 mg/mL, 8 hours
Outline: as §2

HEK293 cells = experiment: Cellular uptake by flow cytometry; type: cell-based, human; details: HEK293 normal cells, 1 mg/mL, 8 hours
Outline: as §2

[7] = system: tumor cell lines (MDA-MB-231, MCF-7, A549); experiment: Cellular uptake by flow cytometry, tumor groups together; type: cell-based, human; details: range over the three tumor cell lines
Outline: as §2

MDA-MB-231 cells [8] = experiment: Apoptosis study, PI staining and flow cytometry; type: cell-based, human; details: MDA-MB-231, 24 hours, 1 mg/mL
Outline: (§3)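 Cells grown at 37°C, 5% CO2 in DMEM or RPMI 1640 with 10% FBS and penicillin/streptomycin. They were exposed for 24 h to free PTX or the fluorescein-labelled folate–PTX conjugates, added as a 1 mg/mL solution. Cells were then resuspended in binding buffer, stained with propidium iodide, and analysed at once by flow cytometry. The PI-positive late apoptotic/necrotic quadrant (Q4) was scored.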

MCF-7 cells [9] = experiment: Apoptosis study, PI staining and flow cytometry; type: cell-based, human; details: MCF-7, 24 hours, 1 mg/mL
Outline: as §3

A549 cells [10] = experiment: Apoptosis study, PI staining and flow cytometry; type: cell-based, human; details: A549, 24 hours, 1 mg/mL
Outline: as §3

MCF-7 tumors = experiment: In vivo antitumor activity; parameters: species or system nude mice; details: MCF-7-bearing mice; for tumor growth inhibition rate: 5 mg/kg i.v. every 3 days, five injections
Outline: (§4)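 Tumor cells implanted in the upper right axillary fossa of nude mice; treatment began when tumors reached 0.2–0.5 cm diameter. Mice were randomized to four groups (n=5): PBS pH 7.4 control, free paclitaxel, or test conjugates, each at 5 mg/kg in 0.2 mL. Dosing was by tail vein every 3 days, five injections over 15 days. Tumor volume and body weight were recorded daily; values are mean ± SD.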

A549 tumors = experiment: In vivo antitumor activity; parameters: species or system nude mice; details: for tumor growth inhibition rate: 5 mg/kg i.v. every 3 days, five injections
Outline: as §4

[11] = system: MDA-MB-231, MCF-7, and A549 cancer cells; experiment: Cell viability; type: cell-based, human
Outline: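 MTT assay. Cells were plated at 5×10^3 per well and exposed for 48 h to PTX or the conjugates (theoretical PTX content 45.93% and 47.71%) at […]–1 μg/mL, equal to 0.01435–0.4771 μg/mL conjugated PTX. Each drug was tested in six wells. MTT (5 mg/mL stock) was then added and absorbance read at 490 nm.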

Acute toxicity = details: both, Kunming, mouse, in vivo, iv
normal (Kunming) mice = experiment: Acute toxicity; details: tail vein, mice

Compound | PTX loading [1] | free PTX released [2] [%] | cell uptake rate (MDA-MB-231 cells [4]) [%] | cell uptake rate (MCF-7 cells [5]) [%] | cell uptake rate (A549 cells [6]) [%] | cell uptake rate (HEK293 cells) [%] | percentage cell uptake in the tumor groups [7] | late apoptosis/necrotic value (Q4) (MDA-MB-231 cells [8]) [%] | late apoptosis/necrotic value (Q4) (MCF-7 cells [9]) [%] | late apoptosis/necrotic value (Q4) (A549 cells [10]) [%] | decrease of body weight, of original weight (A549 tumors; A549-bearing mice) | tumor growth inhibition rate (MCF-7 tumors) | tumor growth inhibition rate (A549 tumors; A549-bearing mice) [%] | also measured
CC(=O)O[C@H]1C(=O)[C@@]2(C)[C@H]([C@H](OC(=O)c3ccccc3)[C@]3(O)C[C@H](OC(=O)[C@H](OC(=O)[C@H](CCC(=O)Nc4ccc5c(c4)C(=O)OC54c5ccc(O)cc5Oc5cc(O)ccc54)NC(=O)CC[C@H](NC(=O)c4ccc(NCc5cnc6nc(N)[nH]c(=O)c6n5)cc4)C(=O)O)[C@@H](NC(=O)c4ccccc4)c4ccccc4)C(C)=C1C3(C)C)[C@]1(OC(C)=O)CO[C@@H]1C[C@@H]2O [FA-5AF-Glu-PTX, folic acid-5-aminofluorescein-glutamic-paclitaxel] | 32.19%±0.35% | 23.3 | 85.9 | 75.1 | 59.0 | 1.9 | 59.01%–85.93% | 34.1 | 27.9 | 16.3 | about 2% |  |  | solubility (Aqueous solubility): 6410 ± 180 µg/mL (≈ 3.69 mM); free PTX released [3]: 54.84%; body weight change during treatment (MCF-7 tumors): gradual increase; inhibition rate relative to free PTX (A549 tumors; A549 tumor): ~1.3 times
folic acid-fluorescein-5(6)-isothiocyanate-arginine-paclitaxel [FA-FITC-Arg-PTX] | 38.70%±0.49% | 25.8 | 89.6 | 78.1 | 63.2 | 2.1 | 63.22%–89.63% | 36.5 | 26.7 | 16.8 |  | 57.63% | 48.65 | cell viability ([11]; tumor cells, high doses): approximately 20%
CC(=O)O[C@H]1C(=O)[C@@]2(C)[C@H]([C@H](OC(=O)c3ccccc3)[C@]3(O)C[C@H](OC(=O)[C@H](O)[C@@H](NC(=O)c4ccccc4)c4ccccc4)C(C)=C1C3(C)C)[C@]1(OC(C)=O)CO[C@@H]1C[C@@H]2O [PTX, Paclitaxel, reference compound] |  |  |  |  |  |  |  | 25.8 | 19.9 | 14.6 | about 25.34% | about 38.16% | 35.23 | inhibition ratio (of total cells) ([11]; MTT, 48 hours, three tumor cell lines, maximum reached): ≤ 62.4%; body weight loss (MCF-7 tumors; end of treatment): 3.88 g; body weight loss, of original body weight (MCF-7 tumors; end of treatment): approximately 20%; decrease of body weight (A549 tumors; A549-bearing mice): 3.92 g; LD50 at 14 days (Acute toxicity): 25.48 ± 0.17 mg/kg; survival rate (normal (Kunming) mice; 15 mg/kg): 90%; survival rate (normal (Kunming) mice; 45 mg/kg): 0%
